This note sets out measurements from ChEMBL document CHEMBL5715938, “The protein kinase Cbeta-selective inhibitor, Enzastaurin (LY317615.HCl), suppresses signaling through the AKT pathway, induces apoptosis, and suppresses growth of human colon cancer and glioblastoma xenografts” (Cancer Res, 2005).

Calls of active or inactive are those of the source. The calls are words filed in the database; no cut-off is given here. A value given as a limit tells only on which side of the number the result lay.

Series [1] concerns NCI-H460. The experiment in a line: Antiproliferative activity against human NCI-H460 cells assessed as reduction in cell growth upto 10 uM measured after 6 days by propidium iodide staining based analysis. Format: functional. The conditions noted are these: time 6.0 day. In outline: (§1)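 ATCC-sourced lines grown without antibiotics; 1,000 cells/well in 1% FBS medium, refed ±drug on days 1 and 4 over a 6-day course. On day 7, propidium iodide (10 μg/mL in D-PBS) read after 30 min for nonviable cells, plate frozen at -80°C 2 h, thawed and reread; proliferative index = postfreeze minus prefreeze signal.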

Series [2] has as its system MOLT-4. The experiment in a line: Antiproliferative activity against human MOLT-4 cells assessed as reduction in cell growth upto 10 uM measured after 6 days by propidium iodide staining based analysis. Type of series: functional. The conditions noted are these: time 6.0 day. In outline: as §1
The species entered for series [3] is Homo sapiens. The experiment in a line: Inhibition of p70S6K (unknown origin) at 1 micromol/L relative to control. The conditions noted are these: dose 1.0 µmol/L. In outline:
(§2)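 Commercial kinase profiler panel run to the provider's protocol, with the compound tested at 1 µmol/L. Activity is expressed as percent of kinase activity without compound.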

For series [4], the system named is NCI-H23. The series is described as follows: Antiproliferative activity against human NCI-H23 cells assessed as reduction in cell growth upto 10 uM measured after 6 days by propidium iodide staining based analysis. Format: functional. The conditions noted are these: time 6.0 day. In outline:
as §1

Series [5] has as its system HCT-116. The experiment in a line: Antitumor activity against human HCT-116 cells xenografted in athymic nude mouse assessed as reduction in GSK3beta phosphorylation at serine 9 residue at 75 mg/kg, po administered twice daily measured after 2 hrs by ELISA method relative to control. Format: functional. Set-up: scale not given: the % may be the effect or the level left. The method in brief:
(§3)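 HCT116-bearing nude mice, 75 mg/kg by gavage; tumors and PBMCs harvested 0.5, 2, 4, 8 h post-dose, n = 5 per time point. PBMCs from five mice pooled via CPT tube. Lysates assayed by pGSK3β Ser9 immunometric ELISA (tumor 400–600 μg, PBMC 50–100 μg protein/well); percent of vehicle control, Dunnett/ANOVA.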
In general terms: A xenograft is tissue or cells of one species grown in another, often human tumour cells in immunodeficient mice.

Series [6] deals with Malme-3M. The experiment in a line: Antiproliferative activity against human Malme-3M cells assessed as reduction in cell growth upto 10 uM measured after 6 days by propidium iodide staining based analysis. Format: functional. The conditions noted are these: time 6.0 day. The method in brief:
as §1

Series [7] is described as follows: Plasma concentration in athymic nude mouse xenografted with human HCT-116 cells at 75 mg/kg, po administered twice daily measured after 1 hr by LC-MS analysis. Format: ADME, organism-based. The method in brief: (§4)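 Female athymic nude mice, 6–8 weeks old, received 5 million HCT116 cells s.c. in the flank in 1:1 serum-free medium and matrigel (n = 9 per group). Dosing began at a group mean tumor volume of 100 mm³: 75 mg/kg twice daily by gavage, suspended in 10% acacia in water. Plasma was taken on days 1 and 21 at 0.5–12 h post-dose and measured by LC-MS/MS.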

For series [8], the target named is Fibroblast growth factor receptor 3 (Homo sapiens) (UniProt P22607). The experiment in a line: Inhibition of FGFR3 (unknown origin) at 1 micromol/L relative to control. The conditions noted are these: dose 1.0 µmol/L. In outline:
(§5)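 Upstate Kinase Profiler panel at 1 μmol/L drug, run per provider; data expressed as percent of kinase activity without drug.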

Series [9] deals with U-87 MG. The series is described as follows: Antitumor activity against human U-87 MG cells xenografted in athymic nude mouse assessed as reduction in tumor growth at 75 mg/kg, po administered twice daily measured after 21 days. Type of series: functional, organism-based. The conditions noted are these: U-87MG ATCC, time 21.0 day. The method in brief:
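Female athymic nude mice, 6–8 weeks, 5 million cells s.c. flank in 1:1 serum-free medium/matrigel; at group mean 100 mm³, 75 mg/kg by gavage twice daily in 10% acacia for 21 days, n = 9/group, vehicle controls; caliper volume A²×B×0.536; two-way repeated measures analysis.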

Series [10] can be described thus: Drug concentration in athymic nude mouse plasma xenografted with human HCT-116 cells at 75 mg/kg, po administered twice daily measured after 8 to 12 hrs by LC-MS analysis. Type of series: ADME, organism-based. The conditions noted are these: in vivo, time 8-12 hrs. In outline: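 HCT116-bearing nude mice given 75 mg/kg twice daily by gavage; plasma collected on day 1 and day 21 at 0.5, 1, 2, 4, 8 and 12 h after dose; drug quantified by LC-MS/MS.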

The target in series [11] is Mitogen-activated protein kinase 9 (Homo sapiens) (UniProt P45984). The series is described as follows: Inhibition of JNK2alpha2 (unknown origin) at 1 micromol/L relative to control. The conditions noted are these: dose 1.0 µmol/L. The method in brief:
as §5

In series [12] the target is Serine/threonine-protein kinase N2 (Homo sapiens) (UniProt Q16513). The series is described as follows: Inhibition of PRK2 (unknown origin) at 1 micromol/L relative to control. The conditions noted are these: dose 1.0 µmol/L. The method in brief:
as §2

Series [13] concerns HCT-116. The experiment in a line: Inhibition of ribosomal protein S6 phosphorylation at serine 240/244 residue in human HCT-116 cells at 1 micromol/L upto 4 hrs by Western blotting analysis. Type of series: cell-based. The conditions noted are these: dose 1.0 µmol/L. The method in brief: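 HCT116 cells from ATCC were grown in FBS-containing medium without antibiotics. They were lysed in cell extraction buffer with protease inhibitor cocktails, and protein was measured by DC assay. Western blotting used phospho-S6 Ser240/244 and total S6 ribosomal protein antibodies.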
A general note: A western blot detects proteins with antibodies after separation by electrophoresis.

The subject of series [14] is DU-145. The series is described as follows: Antiproliferative activity against human DU-145 cells assessed as reduction in cell growth upto 10 uM measured after 6 days by propidium iodide staining based analysis. Type of series: functional. The conditions noted are these: time 6.0 day. The method in brief:
as §1

Series [15] has as its system HCT-116. The experiment in a line: Antitumor activity against human HCT-116 cells xenografted in athymic nude mouse assessed as reduction in GSK3beta phosphorylation at serine 9 residue at 75 mg/kg, po administered twice daily measured after 12 hrs by Western blotting analysis. Type of series: functional, organism-based.
In series [16] the test system is HCT-116. The experiment in a line: Antitumor activity against human HCT-116 cells xenografted in athymic nude mouse assessed as reduction in GSK3beta phosphorylation at serine 9 residue at 75 mg/kg, po administered twice daily measured after 2 to 4 hrs by ELISA method relative to control. Format: functional. Set-up: scale not given: the % may be the effect or the level left. The conditions noted are these: time 2-4 hrs. The method in brief:
as §3

Series [17] deals with U-87 MG. The series is described as follows: Inhibition of ERK in human U-87 MG cells at 1 micromol/L measured upto 4 hrs by Western blotting analysis. The conditions noted are these: dose 1.0 µmol/L. Type of series: cell-based. In outline:
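Cultured tumor cells treated with 1 μmol/L drug; lysates in cell extraction buffer with protease inhibitors, western blotted with phospho-specific antibodies (pGSK3β Ser9, pAKT Thr308, phospho-ERK) alongside total GSK3β/AKT.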

In series [18] the test system is U-87 MG. The series is described as follows: Induction of apoptosis in human U-87 MG cells assessed as increase in oligonucleosomal fragmentation at 1 to 4 micromol/L incubated for 48 hrs by ELISA method. Type of series: functional, cell-based. The conditions noted are these: U-87MG ATCC, dose 1-4 µmol/L. In outline:
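Oligonucleosomal fragmentation by Cell Death Detection ELISA-plus; 5,000 cells/well in 1% FBS medium, treated 48 h (range studied 0.1–10 μmol/L); absorbance normalized to control-treated cells to give nucleosomal enrichment factor.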
On the technique in general: In an ELISA, binding on a coated surface is turned into a signal by an enzyme label.

Series [19] has as its system HCT-116. The experiment in a line: Antitumor activity against human HCT-116 cells xenografted in athymic nude mouse assessed as reduction in GSK3beta phosphorylation at serine 9 residue at 75 mg/kg, po administered twice daily by Western blotting analysis. Format: functional, organism-based. The conditions noted are these: time <= 8.0 hrs, TDE = time-dependent effect.

Series [20] deals with Mitogen-activated protein kinase 13 (Homo sapiens) (UniProt O15264). The series is described as follows: Inhibition of SAPK4 (unknown origin) at 1 micromol/L relative to control. The conditions noted are these: dose 1.0 µmol/L. The method in brief:
as §2

Series [21] is described as follows: Plasma concentration in athymic nude mouse xenografted with human HCT-116 cells at 75 mg/kg, po administered twice daily measured after 2 hrs by LC-MS analysis. Format: ADME, organism-based. In outline:
as §4

In series [22] the test system is K562. The series is described as follows: Antiproliferative activity against human K562 cells assessed as reduction in cell growth upto 10 uM measured after 6 days by propidium iodide staining based analysis. Type of series: functional. The conditions noted are these: time 6.0 day. In outline: as §1
The target in series [23] is Mitogen-activated protein kinase 14 (Homo sapiens) (UniProt Q16539). The series is described as follows: Inhibition of SAPK2alpha (unknown origin) at 1 micromol/L relative to control. The conditions noted are these: dose 1.0 µmol/L. In outline: as §2
Mitogen-activated protein kinase 14 (Homo sapiens), sequence (Q16539 whole entry): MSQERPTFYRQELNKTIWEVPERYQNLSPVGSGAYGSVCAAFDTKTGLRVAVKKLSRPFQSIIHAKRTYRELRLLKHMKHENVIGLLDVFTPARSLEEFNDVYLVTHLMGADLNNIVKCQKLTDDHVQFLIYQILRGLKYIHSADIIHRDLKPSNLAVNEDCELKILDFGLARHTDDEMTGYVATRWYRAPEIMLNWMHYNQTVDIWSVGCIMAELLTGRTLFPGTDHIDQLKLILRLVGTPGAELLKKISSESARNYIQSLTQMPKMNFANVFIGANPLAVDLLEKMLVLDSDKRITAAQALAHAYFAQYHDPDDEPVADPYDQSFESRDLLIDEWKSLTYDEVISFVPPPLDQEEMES

Mitogen-activated protein kinase 9 (Homo sapiens), sequence (P45984 whole entry, looked up): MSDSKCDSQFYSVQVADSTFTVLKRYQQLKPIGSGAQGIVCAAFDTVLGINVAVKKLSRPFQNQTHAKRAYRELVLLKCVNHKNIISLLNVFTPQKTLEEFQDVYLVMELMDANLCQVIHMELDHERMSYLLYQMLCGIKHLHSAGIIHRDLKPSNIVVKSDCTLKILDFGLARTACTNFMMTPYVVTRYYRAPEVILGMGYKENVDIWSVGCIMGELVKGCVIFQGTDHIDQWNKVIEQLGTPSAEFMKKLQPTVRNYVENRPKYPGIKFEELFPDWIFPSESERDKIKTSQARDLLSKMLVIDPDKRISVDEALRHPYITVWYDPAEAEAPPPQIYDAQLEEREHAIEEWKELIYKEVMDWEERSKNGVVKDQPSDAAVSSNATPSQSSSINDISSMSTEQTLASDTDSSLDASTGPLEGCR
Serine/threonine-protein kinase N2 (Homo sapiens), sequence (Q16513 whole entry, looked up): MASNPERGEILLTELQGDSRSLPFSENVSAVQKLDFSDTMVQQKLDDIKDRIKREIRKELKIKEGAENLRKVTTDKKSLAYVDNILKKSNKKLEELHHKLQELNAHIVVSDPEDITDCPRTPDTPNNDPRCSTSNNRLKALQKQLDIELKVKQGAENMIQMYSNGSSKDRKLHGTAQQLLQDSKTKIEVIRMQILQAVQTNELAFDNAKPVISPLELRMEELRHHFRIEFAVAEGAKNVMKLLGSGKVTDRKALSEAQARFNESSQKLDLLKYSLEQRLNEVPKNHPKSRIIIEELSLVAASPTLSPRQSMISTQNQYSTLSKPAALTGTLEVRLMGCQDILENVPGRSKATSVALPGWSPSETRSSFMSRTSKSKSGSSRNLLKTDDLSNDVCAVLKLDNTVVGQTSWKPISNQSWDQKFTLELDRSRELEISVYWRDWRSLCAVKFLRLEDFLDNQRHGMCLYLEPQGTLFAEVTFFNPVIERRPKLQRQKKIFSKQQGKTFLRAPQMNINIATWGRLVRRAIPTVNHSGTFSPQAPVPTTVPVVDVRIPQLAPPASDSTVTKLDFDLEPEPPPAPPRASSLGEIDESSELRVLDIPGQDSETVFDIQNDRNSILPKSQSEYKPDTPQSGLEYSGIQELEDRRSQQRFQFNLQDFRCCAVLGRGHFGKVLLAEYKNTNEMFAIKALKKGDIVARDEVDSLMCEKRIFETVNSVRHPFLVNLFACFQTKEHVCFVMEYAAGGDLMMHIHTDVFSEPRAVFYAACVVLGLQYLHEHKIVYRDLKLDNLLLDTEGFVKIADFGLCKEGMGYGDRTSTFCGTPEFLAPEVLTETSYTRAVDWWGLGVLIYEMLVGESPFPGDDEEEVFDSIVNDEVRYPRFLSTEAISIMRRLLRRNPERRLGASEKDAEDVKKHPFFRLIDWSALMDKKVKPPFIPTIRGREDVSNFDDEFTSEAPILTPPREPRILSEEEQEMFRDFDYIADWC
Mitogen-activated protein kinase 13 (Homo sapiens), sequence (O15264 whole entry): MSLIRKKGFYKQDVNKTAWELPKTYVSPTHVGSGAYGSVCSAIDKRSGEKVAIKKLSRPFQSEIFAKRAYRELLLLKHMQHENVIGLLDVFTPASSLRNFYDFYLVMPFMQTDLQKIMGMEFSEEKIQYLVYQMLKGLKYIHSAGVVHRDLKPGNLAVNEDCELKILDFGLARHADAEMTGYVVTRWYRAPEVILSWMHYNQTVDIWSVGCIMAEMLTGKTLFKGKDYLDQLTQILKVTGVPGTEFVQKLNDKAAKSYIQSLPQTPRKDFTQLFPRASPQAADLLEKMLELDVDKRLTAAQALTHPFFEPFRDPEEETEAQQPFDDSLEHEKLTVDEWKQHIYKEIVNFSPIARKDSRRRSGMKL
Fibroblast growth factor receptor 3 (Homo sapiens), sequence (P22607 23-806 limits assumed): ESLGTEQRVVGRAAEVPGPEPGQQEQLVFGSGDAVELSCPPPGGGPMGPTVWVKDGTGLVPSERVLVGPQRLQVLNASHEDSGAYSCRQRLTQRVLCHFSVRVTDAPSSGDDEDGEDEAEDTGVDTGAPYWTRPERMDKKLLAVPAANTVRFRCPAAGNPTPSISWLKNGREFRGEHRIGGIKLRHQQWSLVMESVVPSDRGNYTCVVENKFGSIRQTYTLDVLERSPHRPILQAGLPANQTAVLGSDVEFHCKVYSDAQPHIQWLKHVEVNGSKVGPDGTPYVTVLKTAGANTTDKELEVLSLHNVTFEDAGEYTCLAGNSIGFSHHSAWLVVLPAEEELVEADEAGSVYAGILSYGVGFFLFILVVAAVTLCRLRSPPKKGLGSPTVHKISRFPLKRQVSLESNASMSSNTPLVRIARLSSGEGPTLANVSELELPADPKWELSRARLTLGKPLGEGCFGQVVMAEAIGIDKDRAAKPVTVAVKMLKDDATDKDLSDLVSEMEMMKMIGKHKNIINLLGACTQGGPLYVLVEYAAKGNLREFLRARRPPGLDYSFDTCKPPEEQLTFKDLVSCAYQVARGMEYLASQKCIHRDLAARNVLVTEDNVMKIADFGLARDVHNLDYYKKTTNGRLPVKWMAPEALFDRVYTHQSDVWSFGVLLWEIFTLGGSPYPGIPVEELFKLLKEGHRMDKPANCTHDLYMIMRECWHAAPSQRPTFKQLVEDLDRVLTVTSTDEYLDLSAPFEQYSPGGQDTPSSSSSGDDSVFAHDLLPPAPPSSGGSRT

For the compound `Cl.Cn1cc(C2=C(c3cn(C4CCN(Cc5ccccn5)CC4)c4ccccc34)C(=O)NC2=O)c2ccccc21` [ENZASTAURIN HYDROCHLORIDE], the result in [1], in [4], in series [6], in series [14] and in [15] was inactive. Also, the result in series [2], in [9], in series [18] and in series [22] was Active. The % control activity in series [3] turned out to be 52%; in [8] it was 82%; in series [11] it was 103%; in series [12], 88%; in series [20] it was 97%; in series [23], 101%. The results for the Activity in series [5], in [16] and in [19] were 80%, over 60% and “Tde”, respectively. Moreover, in series [7], the concentration at 1 h turned out to be 3000 nM. The Drug uptake result in [10] was “Not Active”. For the same compound, in series [13], the inhibition result was “Active”. In addition, the inhibition result in series [17] was “inactive”. The same compound registered a concentration at 2 h in series [21] of 2000 nM.
